Measurements published in ChEMBL document CHEMBL1128308, “Synthesis and antiinflammatory activity of certain 5,6,7,8-tetrahydroquinolines and related compounds” (J Med Chem, 1995).

Key:
[1] = biological target: T1, Polyunsaturated fatty acid 5-lipoxygenase (Rattus norvegicus) (UniProt P12527); assay: Inhibition of 5-lipoxygenase pathway in rat polymorphonuclear assay (inhibition of 5-HETE formation)
T1 sequence (whole entry): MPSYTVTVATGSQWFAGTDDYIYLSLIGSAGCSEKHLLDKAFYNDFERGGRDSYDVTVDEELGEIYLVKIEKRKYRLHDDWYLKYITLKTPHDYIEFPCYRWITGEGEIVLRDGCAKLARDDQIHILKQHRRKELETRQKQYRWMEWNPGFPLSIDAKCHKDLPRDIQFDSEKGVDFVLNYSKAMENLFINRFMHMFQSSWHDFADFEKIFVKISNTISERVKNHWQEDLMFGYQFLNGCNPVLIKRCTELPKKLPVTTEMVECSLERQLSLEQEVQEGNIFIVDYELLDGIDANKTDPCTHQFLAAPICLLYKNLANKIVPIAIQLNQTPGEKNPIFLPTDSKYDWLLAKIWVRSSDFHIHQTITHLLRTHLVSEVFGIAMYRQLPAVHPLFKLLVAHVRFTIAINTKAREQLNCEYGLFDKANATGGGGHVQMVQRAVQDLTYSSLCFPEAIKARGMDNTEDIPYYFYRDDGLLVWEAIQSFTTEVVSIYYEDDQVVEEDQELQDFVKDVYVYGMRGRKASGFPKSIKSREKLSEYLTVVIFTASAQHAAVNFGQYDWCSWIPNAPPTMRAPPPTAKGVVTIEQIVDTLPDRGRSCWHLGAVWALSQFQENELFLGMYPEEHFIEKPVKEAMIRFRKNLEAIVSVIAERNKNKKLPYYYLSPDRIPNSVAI
In short: (§1)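 Rat polymorphonuclear leucocytes at 10^7 cells/mL in HBSS (Mg2+, Ca2+, 10 mM cysteine) were preincubated with compound, added in DMSO, for 10 min at 37 °C with shaking. Radiolabeled eicosanoids (5-HETE for the 5-LO pathway, TXB2 for the CO pathway) were separated by HPLC and detected with an in-line radioactivity detector. Results are given as percent change at 10 µM or 50 µM.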

[2] = biological target: T1, Polyunsaturated fatty acid 5-lipoxygenase (Rattus norvegicus); assay: Inhibition of 5-lipoxygenase pathway in rat polymorphonuclear assay, by ability to inhibit formation of LTB4 AT 10 uM
[3] = biological target: T2, Polyunsaturated fatty acid 5-lipoxygenase (Rattus norvegicus, UniProt P12527); assay: 5-lipoxygenase inhibitory activity against rat polymorphonuclear leucocytes from female wistar rat, by using 5-HETE.; in short: as §1
T2 sequence (P12527 whole entry): T1 sequence (whole entry)

[4] = biological target: T2, Polyunsaturated fatty acid 5-lipoxygenase; assay: 5-lipoxygenase inhibitory activity against rat polymorphonuclear leucocytes from female wistar rat, by using LTB4.
Cyclooxygenase [5] = biological target: T3, Cyclooxygenase (Rattus norvegicus, UniProt P35355+Q63921); assay: Prostaglandin G/H synthase Inhibitory activity against rat polymorphonuclear leucocytes from female wistar rat, by using PGE-2.
T3 sequence (P35355 whole entry): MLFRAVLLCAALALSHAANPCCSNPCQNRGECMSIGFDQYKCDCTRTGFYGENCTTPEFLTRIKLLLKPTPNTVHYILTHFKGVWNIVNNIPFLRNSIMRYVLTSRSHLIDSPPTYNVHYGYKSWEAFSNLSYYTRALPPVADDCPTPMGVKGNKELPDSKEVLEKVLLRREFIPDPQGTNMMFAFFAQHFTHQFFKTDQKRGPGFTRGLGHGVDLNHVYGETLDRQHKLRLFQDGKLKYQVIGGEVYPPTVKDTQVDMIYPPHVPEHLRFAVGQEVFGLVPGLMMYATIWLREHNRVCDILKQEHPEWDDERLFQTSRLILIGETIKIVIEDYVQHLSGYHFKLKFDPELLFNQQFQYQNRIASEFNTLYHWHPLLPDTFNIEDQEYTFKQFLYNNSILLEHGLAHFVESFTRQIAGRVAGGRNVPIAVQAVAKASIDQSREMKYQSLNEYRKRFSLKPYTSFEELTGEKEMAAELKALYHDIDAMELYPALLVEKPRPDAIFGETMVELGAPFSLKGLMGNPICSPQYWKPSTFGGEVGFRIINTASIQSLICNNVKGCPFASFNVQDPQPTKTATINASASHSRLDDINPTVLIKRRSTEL
T3 sequence (Q63921 whole entry): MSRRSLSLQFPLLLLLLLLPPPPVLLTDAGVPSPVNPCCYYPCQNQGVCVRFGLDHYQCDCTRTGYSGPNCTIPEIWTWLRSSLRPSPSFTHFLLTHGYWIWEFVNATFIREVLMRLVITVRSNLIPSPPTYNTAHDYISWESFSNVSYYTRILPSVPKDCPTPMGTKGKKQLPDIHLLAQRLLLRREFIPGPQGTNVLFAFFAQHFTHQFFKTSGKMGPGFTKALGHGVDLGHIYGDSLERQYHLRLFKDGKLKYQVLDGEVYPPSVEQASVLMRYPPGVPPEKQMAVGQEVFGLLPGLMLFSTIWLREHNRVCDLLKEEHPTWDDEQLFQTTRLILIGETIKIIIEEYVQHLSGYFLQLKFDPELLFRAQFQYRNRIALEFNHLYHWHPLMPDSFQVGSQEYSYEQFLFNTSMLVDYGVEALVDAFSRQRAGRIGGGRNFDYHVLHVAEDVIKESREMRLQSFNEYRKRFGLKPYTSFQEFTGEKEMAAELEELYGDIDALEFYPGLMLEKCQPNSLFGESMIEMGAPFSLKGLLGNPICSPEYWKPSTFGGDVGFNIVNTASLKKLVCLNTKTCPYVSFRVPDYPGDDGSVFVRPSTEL

Cyclooxygenase [6] = biological target: T3, Cyclooxygenase; assay: Prostaglandin G/H synthase Inhibitory activity against rat polymorphonuclear leucocytes from female wistar rat, by using TXB2.; in short: as §1
Rattus norvegicus [7] = assay: Antiinflammatory activity by rat Carrageenan edema assay at 50 mg/kg peroral administration (3h edema).; type: functional; conditions: route oral
In short: (§2)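 Groups of six male Sprague-Dawley rats (150-165 g) were dosed po in 0.5% methyl cellulose. One hour later, 0.1 mL of 1% carrageenan was injected subplantar into the right hind paw. Edema was taken as the 3 h paw volume minus the zero-time volume and expressed as percent change versus vehicle; screening dose was 50 mg/kg po.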

Rattus norvegicus [8] = assay: Anti-inflammatory activity by rat carrageenan edema assay (3h edema).; type: functional; in short: as §2
Rattus norvegicus [9] = organism: Rattus norvegicus; assay: Anti-inflammatory activity by rat adjuvant Arthritis assay (uninjected paw at day 16).
Rattus norvegicus [10] = assay: Antiinflammatory activity by rat adjuvant arthritis assay at 30 mg/kg peroral administration (uninjected paw at day 16).; conditions: route oral

Change [1]: -49%
Change [2]: -43%
IC50 [3]: 27 µM
IC50 [4]: 14 µM
IC50 (Cyclooxygenase [5]): > 50 µM
IC50 (Cyclooxygenase [6]): 33 µM
SMILES: Cc1ccc(C(O)c2nc3c(cc2C)CCCCC3)cc1 (stereo not given)
Change (Rattus norvegicus [7]): -58%
ED50 (Rattus norvegicus [8]): 40 mg/kg
ED50 (Rattus norvegicus [9]): 30 mg/kg
Change (Rattus norvegicus [10]): -49%
